{"source": "paper PMC7359933", "about": "(Clinical and Translational Science, 2020)", "key": {"[1]": {"conditions": "ritonavir 100 mg (q.d. or b.i.d.) ref 18, 21; cited from earlier work"}, "QTc interval": {"tested_on": "QTc interval", "conditions": "cited from earlier work"}, "[2]": {"conditions": "cited from earlier work"}, "[3]": {"conditions": "cited from earlier work", "remark": "listed apart in the source"}, "[4]": {"conditions": "cited from earlier work", "remark": "listed apart in the source"}, "[5]": {"conditions": "heavily treatment‐experienced HIV‐1 infected patients, fostemsavir 600 mg b.i.d., BRIGHTE (NCT02362503) ref 22; cited from earlier work"}, "healthy volunteers [6]": {"tested_on": "healthy volunteers", "assay": "Thorough QT/QTc study part 2: Holter ECG, Fridericia-corrected QT interval", "format": "in vivo, human", "conditions": "for Mean difference vs. placebo (90% CI), msec ddQTcF: MOX 400 mg (C–D); for Mean change from baseline, msec ddQTcF: MOX 400 mg single dose (C)", "method_in_brief": "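Healthy subjects, randomized four-period crossover with 10-day washouts, fed: oral fostemsavir 1,200 mg q.d. or 2,400 mg b.i.d. for 7 days, placebo b.i.d., or single moxifloxacin 400 mg on day 7. Triplicate ECGs from 24-h Holter, read centrally. Baseline is the mean of day-1 predose readings; readings 0.5–22.25 h post-dose on day 7. Linear mixed model gives 90% CI; bound 10 msec; assay sensitivity >5 msec at 2–4 h.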"}, "dog": {"tested_on": "dog", "conditions": "nonclinical assessment of fostemsavir or TMR ref unpublished data; cited from earlier work"}, "healthy volunteers [7]": {"tested_on": "healthy volunteers", "set-up": "species or system human", "conditions": "final linear concentration‐ddQTcF model"}, "[8]": {"conditions": "cited from earlier work", "remark": "listed apart in the source"}}, "note": "Like-named read-outs stand apart in the source and are kept apart here. Marks after values point to notes of the source that are not given here."}
{"compound": "CC(C)c1nc(CN(C)C(=O)N[C@H](C(=O)N[C@@H](Cc2ccccc2)C[C@H](O)[C@H](Cc2ccccc2)NC(=O)OCc2cncs2)C(C)C)cs1", "note": "[ritonavir]", "values": [{"measurement": "increase in TMR plasma Cmax", "setting": "[1]", "result": "45–53%"}]}
{"compound": "Cc1cc(/C=C/C#N)cc(C)c1Nc1ccnc(Nc2ccc(C#N)cc2)n1", "note": "[rilpivirine]", "values": [{"measurement": "QTc prolongation, one‐sided 95% CI upper bound", "setting": "QTc interval; supratherapeutic dose 75 mg ref 11", "result": 15.3, "unit": "ms"}, {"measurement": "QTc prolongation, one‐sided 95% CI upper bound", "setting": "QTc interval; therapeutic dose 25 mg ref 11", "result": 8.2, "unit": "ms"}]}
{"compound": "COc1cnc(-n2cnc(C)n2)c2[nH]cc(C(=O)C(=O)N3CCN(C(=O)c4ccccc4)CC3)c12", "note": "[TMR, temsavir]", "values": [{"measurement": "membrane permeability", "setting": "[2]", "result": "good"}, {"measurement": "effect of renal impairment on Cmax", "setting": "[3]", "result": "no effect"}, {"measurement": "influence of hepatic impairment on Cmax", "setting": "[4]", "result": "< 1.72", "unit": "fold"}, {"measurement": "geometric mean TMR peak plasma concentration (Cmax)", "setting": "[5]", "result": "1,770 ng/mL"}, {"measurement": "relationship of ddQTcF with plasma TMR concentration", "setting": "healthy volunteers [6]; graphical assessment, part 2 data", "result": "positive linear relationship"}, {"measurement": "maximum observed TMR concentrations indicating cardiovascular liability", "setting": "dog", "result": "≥ 3,600 ng/mL"}, {"measurement": "Intercept θ1, bootstrap parameter estimate for n = 1,000 (90% CI)", "setting": "healthy volunteers [7]", "result": "–0.727 (–2.500, 1.072) msec"}, {"measurement": "Intercept θ1, population mean estimate (% RSE)", "setting": "healthy volunteers [7]", "result": "–0.783 (139) msec"}, {"measurement": "Slope θ2, bootstrap parameter estimate for n = 1,000 (90% CI)", "setting": "healthy volunteers [7]", "result": "0.00126 (0.0011, 0.00142) msec per ng/mL TMR"}, {"measurement": "Slope θ2, population mean estimate (% RSE)", "setting": "healthy volunteers [7]", "result": "0.00126 (7.9) msec per ng/mL TMR"}]}
{"compound": "COc1c(N2C[C@@H]3CCCN[C@@H]3C2)c(F)cc2c(=O)c(C(=O)O)cn(C3CC3)c12", "note": "[MOX, moxifloxacin, reference compound]", "values": [{"measurement": "Mean difference vs. placebo (90% CI), msec ddQTcF", "setting": "healthy volunteers [6]; day 7, 0.5 hour", "result": "0.42 (–1.73, 2.58) msec"}, {"measurement": "Mean difference vs. placebo (90% CI), msec ddQTcF", "setting": "healthy volunteers [6]; day 7, 1 hour", "result": "2.95 (0.80, 5.10) msec"}, {"measurement": "Mean difference vs. placebo (90% CI), msec ddQTcF", "setting": "healthy volunteers [6]; day 7, 2 hour", "result": "8.69 (6.57, 10.82)^a msec"}, {"measurement": "Mean difference vs. placebo (90% CI), msec ddQTcF", "setting": "healthy volunteers [6]; day 7, 3 hour", "result": "10.43 (8.32, 12.54)^b msec"}, {"measurement": "Mean difference vs. placebo (90% CI), msec ddQTcF", "setting": "healthy volunteers [6]; day 7, 4 hour", "result": "10.33 (8.22, 12.44)^c msec"}, {"measurement": "Mean difference vs. placebo (90% CI), msec ddQTcF", "setting": "healthy volunteers [6]; day 7, 5 hour", "result": "8.83 (6.72, 10.94) msec"}, {"measurement": "Mean difference vs. placebo (90% CI), msec ddQTcF", "setting": "healthy volunteers [6]; day 7, 6 hour", "result": "7.98 (5.87, 10.09) msec"}, {"measurement": "Mean difference vs. placebo (90% CI), msec ddQTcF", "setting": "healthy volunteers [6]; day 7, 8 hour", "result": "8.05 (5.94, 10.17) msec"}, {"measurement": "Mean difference vs. placebo (90% CI), msec ddQTcF", "setting": "healthy volunteers [6]; day 7, 10 hour", "result": "8.96 (6.85, 11.07) msec"}, {"measurement": "Mean difference vs. placebo (90% CI), msec ddQTcF", "setting": "healthy volunteers [6]; day 7, 11.5 hour", "result": "8.75 (6.64, 10.86) msec"}, {"measurement": "Mean difference vs. placebo (90% CI), msec ddQTcF", "setting": "healthy volunteers [6]; day 7, 14 hour", "result": "7.55 (5.44, 9.66) msec"}, {"measurement": "Mean difference vs. placebo (90% CI), msec ddQTcF", "setting": "healthy volunteers [6]; day 7, 15 hour", "result": "5.64 (3.52, 7.75) msec"}, {"measurement": "Mean difference vs. placebo (90% CI), msec ddQTcF", "setting": "healthy volunteers [6]; day 7, 16 hour", "result": "6.92 (4.81, 9.03) msec"}, {"measurement": "Mean difference vs. placebo (90% CI), msec ddQTcF", "setting": "healthy volunteers [6]; day 7, 22.25 hour", "result": "6.19 (4.08, 8.30) msec"}, {"measurement": "Mean change from baseline, msec ddQTcF", "setting": "healthy volunteers [6]; day 7, 0.5 hour", "result": "–7.12 msec"}, {"measurement": "Mean change from baseline, msec ddQTcF", "setting": "healthy volunteers [6]; day 7, 1 hour", "result": "–4.82 msec"}, {"measurement": "Mean change from baseline, msec ddQTcF", "setting": "healthy volunteers [6]; day 7, 2 hour", "result": "–1.93 msec"}, {"measurement": "Mean change from baseline, msec ddQTcF", "setting": "healthy volunteers [6]; day 7, 3 hour", "result": 0.40, "unit": "ms"}, {"measurement": "Mean change from baseline, msec ddQTcF", "setting": "healthy volunteers [6]; day 7, 4 hour", "result": 3.30, "unit": "ms"}, {"measurement": "Mean change from baseline, msec ddQTcF", "setting": "healthy volunteers [6]; day 7, 5 hour", "result": 4.16, "unit": "ms"}, {"measurement": "Mean change from baseline, msec ddQTcF", "setting": "healthy volunteers [6]; day 7, 6 hour", "result": "–0.81 msec"}, {"measurement": "Mean change from baseline, msec ddQTcF", "setting": "healthy volunteers [6]; day 7, 8 hour", "result": "–0.74 msec"}, {"measurement": "Mean change from baseline, msec ddQTcF", "setting": "healthy volunteers [6]; day 7, 10 hour", "result": 5.78, "unit": "ms"}, {"measurement": "Mean change from baseline, msec ddQTcF", "setting": "healthy volunteers [6]; day 7, 11.5 hour", "result": 1.83, "unit": "ms"}, {"measurement": "Mean change from baseline, msec ddQTcF", "setting": "healthy volunteers [6]; day 7, 14 hour", "result": 0.60, "unit": "ms"}, {"measurement": "Mean change from baseline, msec ddQTcF", "setting": "healthy volunteers [6]; day 7, 15 hour", "result": 1.49, "unit": "ms"}, {"measurement": "Mean change from baseline, msec ddQTcF", "setting": "healthy volunteers [6]; day 7, 16 hour", "result": 5.41, "unit": "ms"}, {"measurement": "Mean change from baseline, msec ddQTcF", "setting": "healthy volunteers [6]; day 7, 22.25 hour", "result": 2.73, "unit": "ms"}, {"measurement": "lower bound of multiplicity‐adjusted 90% CI of ddQTcF (assay sensitivity)", "setting": "healthy volunteers [6]; moxifloxacin 400 mg, at 2, 3, and 4 hours", "result": "above 5 msec"}]}
{"compound": "CC(C)c1nc(CN(C)C(=O)N[C@@H](CCN2CCOCC2)C(=O)N[C@H](CC[C@H](Cc2ccccc2)NC(=O)OCc2cncs2)Cc2ccccc2)cs1", "note": "[cobicistat]", "values": [{"measurement": "increase in Cmax compared to without concomitant cobicistat", "setting": "[8]; coadministration with cobicistat ref 21, 22", "result": 1.71, "unit": "fold"}, {"measurement": "increase in TMR plasma Cmax", "setting": "[8]; cobicistat 150 mg q.d. ref 18, 21", "result": 71, "unit": "%"}]}
